Source: ChEMBL document CHEMBL3864182, “Discovery and Optimization of a Novel Triazole Series of GPR142 Agonists for the Treatment of Type 2 Diabetes” (ACS Med Chem Lett, 2016)
Values after ≈ are worked out from the molar mass of the structure shown. Active and inactive are the calls of the source. The calls are words filed in the database; no cut-off is given here.

Key:
[1] = molecular target: T1, Probable G-protein coupled receptor 142 (Homo sapiens, UniProt Q7Z601); assay: Agonist activity at human GPR142 expressed in CHO cells measured for 3 to 5 mins by Fluo-4AM dye-based FLIPR assay; format: cell-based
T1 sequence (Q7Z601 whole entry): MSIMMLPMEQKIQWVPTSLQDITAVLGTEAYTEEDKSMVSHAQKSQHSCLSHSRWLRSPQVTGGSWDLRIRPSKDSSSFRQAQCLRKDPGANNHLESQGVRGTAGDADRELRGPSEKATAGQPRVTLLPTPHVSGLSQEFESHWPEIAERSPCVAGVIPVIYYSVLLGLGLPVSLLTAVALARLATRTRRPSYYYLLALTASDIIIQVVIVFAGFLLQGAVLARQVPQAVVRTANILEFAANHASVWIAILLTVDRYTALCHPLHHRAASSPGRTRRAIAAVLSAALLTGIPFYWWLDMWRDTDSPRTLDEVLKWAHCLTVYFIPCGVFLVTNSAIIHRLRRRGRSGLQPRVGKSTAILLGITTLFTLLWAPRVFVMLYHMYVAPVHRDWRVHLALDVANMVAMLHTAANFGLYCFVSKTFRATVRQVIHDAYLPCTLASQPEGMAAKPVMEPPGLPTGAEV

[2] = molecular target: T2, Probable G-protein coupled receptor 142 (Mus musculus, UniProt Q7TQN9); assay: Agonist activity at mouse GPR142 expressed in CHO cells measured for 3 to 5 mins by Fluo-4AM dye-based FLIPR assay; format: cell-based
T2 sequence (Q7TQN9 whole entry): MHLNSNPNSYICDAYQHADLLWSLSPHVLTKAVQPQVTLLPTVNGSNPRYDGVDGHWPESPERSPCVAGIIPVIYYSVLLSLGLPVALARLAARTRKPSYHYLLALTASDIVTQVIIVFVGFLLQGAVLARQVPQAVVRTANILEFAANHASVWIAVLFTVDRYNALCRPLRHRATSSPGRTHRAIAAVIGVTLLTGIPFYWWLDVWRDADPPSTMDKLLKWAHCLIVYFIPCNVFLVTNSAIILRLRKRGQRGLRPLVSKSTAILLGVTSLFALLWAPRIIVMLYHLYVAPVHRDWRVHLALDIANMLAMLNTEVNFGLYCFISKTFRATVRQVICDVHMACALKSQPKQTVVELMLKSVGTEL

[3] = molecular target: T1, Probable G-protein coupled receptor 142; assay: Agonist activity at human GPR142 expressed in CHO cells measured after 30 to 60 mins by IP-One assay; format: cell-based
[4] = molecular target: T2, Probable G-protein coupled receptor 142; assay: Agonist activity at mouse GPR142 expressed in CHO cells measured after 30 to 60 mins by IP-One assay; format: cell-based
[5] = Metabolic stability in human liver microsomes assessed as compound remaining at 1 uM measured after 30 mins; format: ADME; settings: read-out: Stability
[6] = Metabolic stability in rat liver microsomes assessed as compound remaining at 1 uM measured after 30 mins; format: ADME; settings: read-out: Stability
[7] = Metabolic stability in mouse liver microsomes assessed as compound remaining at 1 uM measured after 30 mins; format: ADME; settings: read-out: Stability
[8] = Solubility of the compound in PBS at pH 2; format: physicochemical
[9] = Solubility of the compound in PBS at pH 7; format: physicochemical
[10] = Lipophilicity, log D of the compound at pH 7; format: physicochemical; settings: buffer
Cytochrome P450 2D6 = Cytochrome P450 2D6 (Homo sapiens, UniProt P10635); assay: Inhibition of CYP2D6 (unknown origin); format: ADME
Sequence of Cytochrome P450 2D6 (P10635 whole entry): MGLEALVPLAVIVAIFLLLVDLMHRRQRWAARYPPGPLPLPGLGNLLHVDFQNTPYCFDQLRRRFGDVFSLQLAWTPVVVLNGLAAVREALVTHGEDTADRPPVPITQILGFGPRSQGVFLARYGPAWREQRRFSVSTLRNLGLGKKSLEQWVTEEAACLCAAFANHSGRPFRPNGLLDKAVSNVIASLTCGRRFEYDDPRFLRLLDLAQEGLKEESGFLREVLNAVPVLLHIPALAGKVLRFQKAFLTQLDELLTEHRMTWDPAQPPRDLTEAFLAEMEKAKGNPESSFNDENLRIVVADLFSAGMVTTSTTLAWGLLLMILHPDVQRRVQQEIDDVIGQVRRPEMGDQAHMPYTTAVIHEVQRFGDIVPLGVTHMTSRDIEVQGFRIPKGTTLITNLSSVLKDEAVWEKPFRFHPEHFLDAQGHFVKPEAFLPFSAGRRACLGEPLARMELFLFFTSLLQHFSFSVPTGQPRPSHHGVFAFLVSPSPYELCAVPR

Cytochrome P450 3A4 = Cytochrome P450 3A4 (Homo sapiens, UniProt P08684); assay: Inhibition of CYP3A4 (unknown origin); format: ADME
Sequence of Cytochrome P450 3A4 (P08684 whole entry): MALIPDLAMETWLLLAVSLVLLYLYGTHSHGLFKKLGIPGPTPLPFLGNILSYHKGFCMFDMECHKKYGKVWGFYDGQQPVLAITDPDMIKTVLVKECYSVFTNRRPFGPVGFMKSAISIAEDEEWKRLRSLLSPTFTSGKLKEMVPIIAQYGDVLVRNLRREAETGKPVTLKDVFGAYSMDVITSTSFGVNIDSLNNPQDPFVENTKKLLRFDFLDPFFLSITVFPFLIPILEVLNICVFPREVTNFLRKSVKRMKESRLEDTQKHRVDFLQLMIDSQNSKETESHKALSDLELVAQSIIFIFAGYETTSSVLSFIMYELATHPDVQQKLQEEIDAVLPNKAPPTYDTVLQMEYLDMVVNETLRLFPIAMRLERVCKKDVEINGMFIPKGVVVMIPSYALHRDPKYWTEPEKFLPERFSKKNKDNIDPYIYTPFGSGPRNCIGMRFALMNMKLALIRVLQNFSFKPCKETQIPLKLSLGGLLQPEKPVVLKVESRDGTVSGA

[11] = molecular target: Sodium channel protein type 5 subunit alpha (Homo sapiens, UniProt Q14524); assay: Inhibition of Nav1.5 (unknown origin)
Sequence of Sodium channel protein type 5 subunit alpha (Q14524 whole entry): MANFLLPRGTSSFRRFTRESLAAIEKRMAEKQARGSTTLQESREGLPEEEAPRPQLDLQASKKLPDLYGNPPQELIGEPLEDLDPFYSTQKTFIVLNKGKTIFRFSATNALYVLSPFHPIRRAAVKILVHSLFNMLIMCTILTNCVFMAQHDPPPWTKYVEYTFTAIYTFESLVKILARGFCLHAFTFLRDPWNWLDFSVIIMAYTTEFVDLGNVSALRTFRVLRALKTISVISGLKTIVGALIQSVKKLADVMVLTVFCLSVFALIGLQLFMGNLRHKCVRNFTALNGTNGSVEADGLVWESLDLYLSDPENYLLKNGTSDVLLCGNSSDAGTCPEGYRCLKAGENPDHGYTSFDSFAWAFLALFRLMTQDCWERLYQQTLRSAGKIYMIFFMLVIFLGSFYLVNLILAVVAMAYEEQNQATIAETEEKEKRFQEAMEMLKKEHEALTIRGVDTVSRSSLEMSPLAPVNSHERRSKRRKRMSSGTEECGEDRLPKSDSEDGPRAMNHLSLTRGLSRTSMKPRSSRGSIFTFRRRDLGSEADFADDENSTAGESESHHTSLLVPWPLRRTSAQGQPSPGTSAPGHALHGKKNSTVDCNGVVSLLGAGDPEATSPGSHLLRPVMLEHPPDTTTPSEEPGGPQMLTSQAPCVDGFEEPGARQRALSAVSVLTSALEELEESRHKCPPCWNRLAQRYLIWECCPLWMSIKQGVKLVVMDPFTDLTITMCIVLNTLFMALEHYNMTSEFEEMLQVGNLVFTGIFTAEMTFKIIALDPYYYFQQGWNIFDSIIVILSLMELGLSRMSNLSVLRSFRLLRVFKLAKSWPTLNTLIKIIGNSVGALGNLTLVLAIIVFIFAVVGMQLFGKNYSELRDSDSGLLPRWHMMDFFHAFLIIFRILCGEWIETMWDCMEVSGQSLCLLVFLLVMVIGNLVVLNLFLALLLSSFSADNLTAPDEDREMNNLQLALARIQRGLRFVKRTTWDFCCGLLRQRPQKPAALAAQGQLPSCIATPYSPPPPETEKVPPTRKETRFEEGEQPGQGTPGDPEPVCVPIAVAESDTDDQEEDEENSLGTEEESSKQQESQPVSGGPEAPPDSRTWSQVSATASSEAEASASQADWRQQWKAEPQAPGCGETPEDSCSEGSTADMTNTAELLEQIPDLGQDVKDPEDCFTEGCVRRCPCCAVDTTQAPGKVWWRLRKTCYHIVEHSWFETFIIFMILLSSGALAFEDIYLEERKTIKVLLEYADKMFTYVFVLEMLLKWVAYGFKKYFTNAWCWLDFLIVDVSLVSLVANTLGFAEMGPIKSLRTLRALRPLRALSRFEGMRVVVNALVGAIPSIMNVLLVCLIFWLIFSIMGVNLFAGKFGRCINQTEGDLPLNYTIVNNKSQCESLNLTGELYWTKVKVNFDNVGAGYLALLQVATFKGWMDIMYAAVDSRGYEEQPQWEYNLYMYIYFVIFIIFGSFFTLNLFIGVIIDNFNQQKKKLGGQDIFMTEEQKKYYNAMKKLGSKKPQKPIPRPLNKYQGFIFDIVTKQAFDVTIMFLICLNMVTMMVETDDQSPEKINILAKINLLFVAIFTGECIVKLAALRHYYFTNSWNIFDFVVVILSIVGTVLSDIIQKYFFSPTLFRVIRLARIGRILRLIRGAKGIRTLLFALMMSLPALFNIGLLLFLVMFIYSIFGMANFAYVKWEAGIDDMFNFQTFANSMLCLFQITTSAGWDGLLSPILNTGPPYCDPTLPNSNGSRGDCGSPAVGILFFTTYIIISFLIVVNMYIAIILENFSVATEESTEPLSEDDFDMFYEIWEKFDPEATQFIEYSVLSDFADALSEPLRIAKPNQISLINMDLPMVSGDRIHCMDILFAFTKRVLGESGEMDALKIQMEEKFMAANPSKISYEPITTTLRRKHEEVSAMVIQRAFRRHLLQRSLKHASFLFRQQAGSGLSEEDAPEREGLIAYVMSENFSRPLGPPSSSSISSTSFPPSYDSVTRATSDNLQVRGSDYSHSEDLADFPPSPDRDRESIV

[12] = molecular target: Voltage-dependent L-type calcium channel subunit alpha-1C (Homo sapiens, UniProt Q13936); assay: Inhibition of Cav1.2 (unknown origin)
[13] = Apparent permeability in pig LLC-PK1 cells at 5 uM measured after 3 hrs; format: ADME, cell-based, Sus scrofa
[14] = Plasma clearance in Sprague-Dawley rat at 1 mg/kg, iv or 2 mg/kg, po; format: ADME, organism-based
[15] = Unbound clearance in Sprague-Dawley rat plasma at 1 mg/kg, iv or 2 mg/kg, po; format: ADME, organism-based; settings: in vivo
How it was run: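 Rat pharmacokinetic study; plasma clearance corrected for plasma protein binding as Clu = Clp/fu, where fu is the unbound fraction in plasma.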

[16] = Half life in Sprague-Dawley rat at 1 mg/kg, iv or 2 mg/kg, po; format: ADME, organism-based; settings: in vivo
[17] = Oral bioavailability in Sprague-Dawley rat at 2 mg/kg; format: ADME, organism-based; settings: in vivo
[18] = Fraction unbound in Sprague-Dawley rat plasma at 1 mg/kg, iv or 2 mg/kg, po; format: ADME, organism-based
[19] = molecular target: T3, Probable G-protein coupled receptor 142 (Mus musculus) (UniProt Q7TQN9); assay: Agonist activity at GPR142 in mouse islets assessed as potentiation of glucose-stimulated insulin secretion at 3 to 10 uM in presence of 16 mM glucose
T3 sequence (whole entry): T2 sequence (Q7TQN9 whole entry)
How it was run: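 Ex vivo insulin secretion in freshly isolated mouse islets, tested at low (2 mM) and high (16 mM) glucose. GLP-1 was run as a reference in the same experiment. Each treatment was compared with vehicle by 1-way ANOVA.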

Mus musculus [20] = assay: Antihyperglycemic activity in fasted C57BL/6 mouse assessed as reduction in glucose AUC administered prior to dextrose challenge measured after 90 mins by oral glucose tolerance test; format: functional
Mus musculus [21] = assay: Antihyperglycemic activity in fasted C57BL/6 mouse assessed as reduction in glucose AUC (0 to 120 mins) at 30 mg/kg, po administered prior to dextrose challenge by oral glucose tolerance test; format: functional; parameters: scale not given: the % may be the effect or the level left
How it was run: (§1)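 Lean mice given the compound orally (1 to 30 mpk), then orally challenged with 5 g/kg dextrose. Glucose excursion expressed as AUC0–120 min reduction versus vehicle. N = 7 per group; ANOVA with Dunnett's post-test.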

Mus musculus [22] = assay: Antihyperglycemic activity in fasted C57BL/6 mouse assessed as reduction in glucose AUC (0 to 120 mins) at 3 mg/kg, po administered prior to dextrose challenge by oral glucose tolerance test; format: functional; parameters: scale not given: the % may be the effect or the level left; how it was run: as §1
Mus musculus [23] = assay: Antihyperglycemic activity in fasted C57BL/6 mouse assessed as reduction in glucose AUC (0 to 120 mins) at 1 mg/kg, po administered prior to dextrose challenge by oral glucose tolerance test; format: functional; parameters: scale not given: the % may be the effect or the level left; how it was run: as §1
[24] = Drug level in fasted C57BL/6 mouse plasma at 30 mg/kg, po measured after 2.5 hrs post dose; format: ADME, organism-based
How it was run: (§2)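 Plasma sampled from the oral glucose tolerance test mice (5 g/kg dextrose challenge) at 2.5 h after oral dosing. Total drug level measured; free level derived using the unbound plasma fraction.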

[25] = Drug level in fasted C57BL/6 mouse plasma at 3 mg/kg, po measured after 2.5 hrs post dose; format: ADME, organism-based; how it was run: as §2
[26] = Drug level in fasted C57BL/6 mouse plasma at 1 mg/kg, po measured after 2.5 hrs post dose; format: ADME, organism-based; how it was run: as §2
[27] = Fraction unbound in fasted C57BL/6 mouse plasma at 30 mg/kg, po measured after 2.5 hrs post dose; format: ADME, organism-based; settings: in vivo

For `Cc1nccn1-c1ccc(-c2cn(CC(=O)Nc3cccc(Cl)c3Cl)nn2)cc1`, the EC50 [1] was 0.025 µM, the EC50 [2] was 0.027 µM and the EC50 [3] was 0.012 µM. The EC50 [4] was 0.003 µM, the remaining at 0.5 h, 1 µM [5] was 56% and the remaining at 0.5 h, 1 µM [6] was 75%. It also gave a remaining at 0.5 h, 1 µM [7] of 63%, a solubility [8] of 170 µM (≈ 72.6 µg/mL) and a solubility [9] of 5 µM (≈ 2.14 µg/mL). For the same compound, the logD [10] was 2.42, the IC50 (Cytochrome P450 2D6) was 9.4 µM and the IC50 (Cytochrome P450 3A4) was 15 µM. The IC50 [11] was 21 µM, the IC50 [12] was 21 µM and the Papp at 3 h, 5 µM [13] was 28 ×10⁻⁶ cm/s. It also gave a clearance [14] of 13 mL/min/kg, a CL free [15] of 1000 mL/min/kg and a half-life [16] of 54 min. The bioavailability [17] was 56%, the fraction unbound [18] was 0.013 and the Activity [19] was “Active”. The Activity (Mus musculus [20]) was “Dose-dependent effect”, the Activity (Mus musculus [21]) was 89% and the Activity (Mus musculus [22]) was 79%. The Activity (Mus musculus [23]) was 49%, the concentration at 2.5 h [24] was 11500 nM and the concentration at 2.5 h [25] was 274 nM. The concentration at 2.5 h [26] was 44 nM and the “Cp(f)” value [27] was 149 nM.
